In ChEMBL document CHEMBL1154803, “Tetranortriterpenoids from Chisocheton paniculatus” (J Nat Prod, 2009):

Assays:
SMMC-7721 = experiment: Cytotoxicity against human SMMC7721 cells by MTT assay; assay type: functional, cell-based
Method in brief: (§1)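 MTT assay per a literature method. HeLa (cervical) and SMMC7721 (hepatoma) cells came from the Cell Bank of the Shanghai Institute of Cell Biology. Fluorouracil served as positive control. Three independent replicates were run, and IC50 values were reported.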

HeLa = experiment: Cytotoxicity against human HeLa cells by MTT assay; assay type: functional, cell-based; method in brief: as §1

In the case of `C/C=C(\C)C(=O)O[C@@H]1[C@@H]2OC[C@]3(C)[C@H](OC(C)=O)C[C@H](OC(C)=O)[C@@](C)([C@@H]23)[C@H]2C[C@H](OC)O[C@H]3C[C@@H](C4=CCOC4=O)C(C)=C3[C@]12C` [CHISONIMBOLININ A], the IC50 (SMMC-7721) is reported as > 100 µM and the IC50 (HeLa) is reported as > 100 µM.

In the case of `C/C=C(\C)C(=O)O[C@@H]1[C@@H]2OC[C@]3(C)[C@H](OC(C)=O)C[C@H](O)[C@@](C)([C@@H]23)[C@H]2C[C@H](OC)O[C@H]3C[C@@H](C4=CCOC4=O)C(C)=C3[C@]12C` [CHISONIMBOLININ B], the IC50 (SMMC-7721) is reported as 50 µM and the IC50 (HeLa) is reported as > 100 µM.

`C/C=C(\C)C(=O)O[C@@H]1[C@@H]2OC[C@]3(C)[C@H](OC(=O)/C(C)=C/C)C[C@H](O)[C@@](C)([C@@H]23)[C@H]2C[C@H](OC)O[C@H]3C[C@@H](C4=CCOC4=O)C(C)=C3[C@]12C` [CHISONIMBOLININ C] was tested, and the IC50 (SMMC-7721) was 50 µM and the IC50 (HeLa) was 13 µM.

`C/C=C(\C)C(=O)O[C@@H]1[C@@H]2OC[C@]3(C)[C@H](OC(C)=O)C[C@H](O)[C@@](C)([C@@H]23)[C@H]2C[C@H](O)O[C@H]3C[C@@H](C4=CCOC4=O)C(C)=C3[C@]12C` [CHISONIMBOLININ D] was tested, and the IC50 (SMMC-7721) was 50 µM and the IC50 (HeLa) was 32 µM.

In the case of `C/C=C(\C)C(=O)O[C@@H]1[C@@H]2OC[C@]3(C)[C@H](OC(C)=O)C[C@H](O)[C@@](C)([C@@H]23)[C@H]2C[C@H](OCC)O[C@H]3C[C@@H](C4=CCOC4=O)C(C)=C3[C@]12C` [CHISONIMBOLININ E], the IC50 (SMMC-7721) is reported as > 100 µM and the IC50 (HeLa) is reported as > 100 µM.

With `C/C=C(\C)C(=O)O[C@@H]1[C@@H]2OC[C@]3(C)[C@H](OC(C)=O)C[C@H](O)[C@@](C)([C@@H]23)[C@H]2CCO[C@H]3C[C@@H](C4=CCOC4=O)C(C)=C3[C@]12C` [CHISONIMBOLININ F] the IC50 (SMMC-7721) was > 100 µM and the IC50 (HeLa) was > 100 µM.

With `C/C=C(\C)C(=O)O[C@@H]1[C@@H]2OC[C@]3(C)[C@H](OC(C)=O)C[C@H](OC(C)=O)[C@@](C)([C@@H]23)[C@H]2CCO[C@H]3C[C@@H](C4=CCOC4=O)C(C)=C3[C@]12C` [CHISONIMBOLININ G] the IC50 (SMMC-7721) was > 100 µM and the IC50 (HeLa) was > 100 µM.
